The sample as a whole holds a higher share of hits than the screen did.
NLRP3 yeast inh: NALP3 inflammasome inhibitors in reconstituted yeast, primary screen, luminescence, uHTS. Yeast reconstituted NLRP3/ASC/caspase-1, beta-gal luminescence, 24 h. inhibition, % at 10 µM. hit rate 0.39% among 330,000;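 active = inhibition of 50% or more; inactive = inhibition below 50%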
L major viab: Leishmania major promastigote growth inhibition, primary screen; Leishmania major promastigotes, resazurin fluorescence viability; inhibition, % at 10 µM; hit rate 9% among 200,000; AID 1063, 2008; in the data active = inhibition above about 50%;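 also: promastigotes grown with compound for 44 hours at 28 °C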
Calb FLC: C. albicans growth inhibition with fluconazole, primary screen, CaCi-2 strain, Alamar Blue fluorescence; C. albicans CaCi-2 + fluconazole, 48 h; growth inhibition, % (no concentration beside the values); hit rate 0.57% among 300,000;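 active = growth inhibition above about 58% in most replicates, limit read from the data, passing the limit was not always enough; inconclusive = exactly half the replicates above a set limit; inactive = most replicates below a set limit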;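 also: all wells also contain fluconazole at 8 µg/ml as a sub-toxic cotreatment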
T cruzi inh: inhibitors of intracellular T. cruzi growth, primary screen, luminescence, NIH3T3 host cells | AID 1885, 2009 | T. cruzi beta-gal in NIH3T3, 90 h | inhibition, % (test concentration not listed) | hit rate 1.4% among 300,000;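 active = mean inhibition across valid replicates above about 55%, limit read from the data; inconclusive = mean below that limit but half or more replicates reach it; inactive = mean below it, under half of replicates reach it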;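 also: signal also drops with host cell toxicity which is not excluded here; higher percent means less beta-gal luminescence so fewer parasites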
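Material: NIH/3T3 host cells with β-galactosidase reporter T. cruzi; Input: 5,000 host fibroblasts per well; Medium: DMEM, 2% fetal bovine serum; Compound: 50 nL DMSO compound solution per well; Schedule: 3 h host attachment, then at least 90 h co-culture; Detection: luminescent β-galactosidase signal after 60 min lysis.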
NALP1 yeast inh: NALP1 inflammasome inhibitors in reconstituted yeast, colorimetric, S. cerevisiae, triplicate retest | AID 2071, 2009 | S. cerevisiae NALP1/ASC/caspase-1 growth, X-gal OD620, 72 h | inhibition, % at 10 µM | hit rate 0.61% among 280,000; in the data active = inhibition mostly above about 24%, no sharp cut-off; inactive = mostly below about 32%
PolyA inh: polyadenylation inhibitors in yeast reporter cells, primary screen, luminescence, S. cerevisiae; S. cerevisiae SKY197-pL101 polyadenylation reporter, beta-gal luminescence; efflux-impaired pdr1/pdr3 knockout yeast; score 100 = 6 SD above DMSO; activity score, % at 12 µM; hit rate 0.02% among 300,000;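 active = lowest replicate activity score at least 50, where 100 means six control SD above control mean; inconclusive = lowest score under 50 but half or more replicates reach 50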;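 also: yeast exposed to compound for 9 h at 30 °C; higher score means more reporter readthrough which indicates perturbed polyadenylation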
A number is an active result; – = inactive; ? = inconclusive; · = no result shown.

SMILES	NLRP3 yeast inh	L major viab	Calb FLC	T cruzi inh	NALP1 yeast inh	PolyA inh
CCN1C(=O)N(C)[C@@H](c2ccccc2)C(C(C)=O)=C1C	–	·	–	–	·	–
Cc1cc(C)c(C)c(S(=O)(=O)NC(C)C(=O)O)c1C (configuration not stated)	–	·	–	–	·	–
CC(C)NC(=O)c1cnc(N2CCN(c3ccccn3)CC2)c2ccccc12	–	–	–	–	–	–
CC(C)(Oc1ccc(Cl)cc1)C(=O)N1CCN(c2ccccn2)CC1	–	62	–	–	–	–
O=C(c1cc(-c2ccccn2)nc2c(Cl)cccc12)N1CCN(S(=O)(=O)c2ccccc2)CC1	–	81	–	–	–	–
CCCCC(=O)Nc1nnc(SCC(=O)NCC2CCCO2)s1 (configuration not stated)	–	·	–	–	·	–
COc1cc(CNc2ccc3[nH]c(=O)[nH]c3c2)cc(Br)c1OCc1ccc(F)cc1	–	·	–	–	–	–
Cc1ccc(NC(=O)COc2ccc(Br)cc2C)cc1	–	–	–	–	–	–
COc1cc(NC(=O)c2cccnc2)ccc1-c1cc2ccccc2oc1=O	–	–	–	–	–	–
CCn1c2ccccc2c2cc(/C=N/NC(=O)c3cc(O)cc(O)c3)ccc21	–	–	–	–	–	–
Cc1ccc(NC(=O)c2cc([N+](=O)[O-])ccc2NCc2cccnc2)cc1Cl	–	–	–	57	–	–
Cc1ccc(N2C(=O)c3cccc4c(Oc5ccccc5[N+](=O)[O-])ccc(c34)C2=O)c(C)c1	–	97.4	–	–	–	–
CC[n+]1c(/C=C/Nc2ccccc2)oc2ccc(OC)cc21	–	–	–	–	–	–
Cc1[nH][nH]c(=O)c1C(c1ccc(-c2ccc(F)cc2)o1)c1c(C)[nH][nH]c1=O	–	99	–	–	–	–
c1ccc2sc(NN=C3CCCCCC3)nc2c1	–	62.7	106.3	–	–	–
O=C(Cc1ccc(Cl)cc1Cl)Nc1cccc(S(=O)(=O)Nc2ccccc2F)c1	–	75	–	–	–	–
O=C(CSc1nc2ccccc2[nH]1)Nc1ccc2c(c1)CCC2	–	76	–	–	–	–
CN1CCN(S(=O)(=O)c2ccc(Cc3ccc(S(=O)(=O)N4CCN(C)CC4)cc3)cc2)CC1	–	65	–	–	–	–
Cc1ccccc1-c1nn(-c2ccc(F)cc2F)cc1CNCCCN(C)C	–	100	–	–	–	–
CN(CC(=O)Nc1cccc(F)c1)C(=O)c1ccccc1OCC(=O)Nc1cccc(C(F)(F)F)c1	–	·	–	61	·	–
CC(C)(C)CC(C)(C)NCC(O)COc1ccc2c(c1)CCC2 (configuration not stated)	–	100	–	–	·	–
O=C(Nc1cccc(Cl)c1)N1CCCC1	–	100	–	–	–	–
CCN1CCN(C(=S)Nc2cccc(C(F)(F)F)c2)CC1	–	59.9	–	–	–	–
Cc1nc(-c2ccccc2)sc1C(=O)/C=C/c1ccc(Cl)cc1	–	63	–	–	–	–
COc1ccc(-n2c(C)cc(C(=O)CN3CCC(C)CC3)c2C)cc1	–	92	–	–	–	–
SMILES	NLRP3 yeast inh	L major viab	Calb FLC	T cruzi inh	NALP1 yeast inh	PolyA inh
CCOC(=O)C1CCN(CCCSc2ccc(Cl)cc2)CC1	–	·	–	–	–	–
Cc1c(C(=O)NN2CCCCC2)nn(-c2ccc(Cl)cc2Cl)c1-c1ccc(I)cc1	·	·	·	55	–	?
COc1cc(CCC(=O)Nc2cccc(S(=O)(=O)N(C)C)c2)cc(OC)c1OC	–	–	–	–	–	–
CCOC(=O)C(C)(C)N(Cc1ccc(C)cc1)S(=O)(=O)c1ccc(Cl)c([N+](=O)[O-])c1	–	99.8	–	–	–	–
COc1ccc2cc(C(c3nnnn3CCc3ccccc3)N3CCCC(C)C3)c(=O)[nH]c2c1 (configuration not stated)	–	–	–	–	–	–
CCCCCC1CCC(C(=O)O)CC1 (configuration not stated)	–	–	–	–	27	–
O=c1c2c(n3cnnc3n1-c1ccccc1)-c1ccccc1CC21CCCC1	–	66	–	–	–	–
CCOc1ccc(CCNC(=O)c2sc3nc4n(c(=O)c3c2C)CCC4)cc1	–	·	–	–	–	–
O=C(CC1CC2CCC1C2)Nc1nc(-c2ccccn2)cs1 (configuration not stated)	–	100.0	86.5	62.0	–	–
Cn1c(-c2ccccc2)cnc1NCc1cc2c(cc1[N+](=O)[O-])OCO2	–	87	–	–	–	–
CCCCn1c(N)c(N(CCOC)C(=O)CN2C(=O)c3ccccc3C2=O)c(=O)[nH]c1=O	–	·	–	–	–	–
CCCCc1c(CCC)c(=N)c2ccccc2n1C	–	100	–	60	–	–
NNC(=S)NCc1ccc2c(c1)OCO2	–	–	–	–	105	–
CCOC(=O)c1cnc2ccc(C(=O)OC)cc2c1NCCc1ccc(OC)c(OC)c1	–	–	–	–	–	–
CCOC(=O)c1sc(NC(=O)CCc2ccc(OC)cc2)nc1C	–	·	–	–	–	–
COc1ccc(C(=O)Nc2ccc(S(=O)(=O)N3CCc4ccccc43)cc2)cc1	–	53.6	–	–	·	–
CCC(=O)NC(c1ccc([N+](=O)[O-])cc1)c1c(O)ccc2ccccc12 (configuration not stated)	–	69	–	–	–	–
CN(C)c1nc(-c2ccccc2)c2cnn(Cc3ccccc3)c2n1	–	63	–	–	–	–
Cc1ccc(CS(=O)(=O)c2ccc(C(=O)N3CCCCC3)cc2[N+](=O)[O-])cc1	–	–	–	–	–	–
COc1ccc(NC(=O)C2CCC(C(C)(C)C)CC2)cc1S(=O)(=O)N1CCCCC1 (configuration not stated)	–	99	–	–	·	–
CCOC(=O)C1CCCN(c2ncnc3c2[nH]c2cccc(OC)c23)C1 (configuration not stated)	·	75.9	–	–	–	–
O=S(=O)(c1ccccc1)N1CCN(Cc2cccc(Br)c2)CC1	–	·	–	–	·	–
CC(=O)Nc1ccc(NC(=O)C2CCCN2C(=O)NCc2ccccc2)cc1 (configuration not stated)	–	·	–	–	–	–
CC1(C)CC(=O)C/C(=N\NC(=O)CCc2ccc(S(=O)(=O)N3CCOCC3)cc2)C1	–	–	–	–	–	–
CCOc1ccc(CCNC(=O)COC(=O)C2=NNC(=O)CC2)cc1OCC	–	·	·	–	·	–
